Assay results published in ChEMBL document CHEMBL1124106, “Synthesis of diethylenetriaminepentaacetic acid conjugated inulin and utility for cellular uptake of liposomes” (J Med Chem, 1988).
Several values for one entry are separate records, joined by “and”; a condition that tells them apart may be missing. Identical values can stand only once.

Assays:
Mus musculus [1] = test: Biodistribution of compound in mice leg muscle after 1 hr of intravenous injection; assay type: ADME, organism-based, Muscle tissue; settings: in vivo
In short: (§1)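 BALB/c mice (about 25 g), n = 4. Free ¹¹¹In- or ⁶⁷Ga-labeled compound (50–100 μL, about 100 000 cpm) was injected into a tail vein. Mice were held in separate cages and killed by cervical dislocation, with blood and cumulative excreta collected. Tissues were rinsed, blotted, weighed and γ-counted, with blood background subtracted (blood volume 8.0%). Values are % injected dose ± SD.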

Mus musculus [2] = test: Biodistribution in mice leg muscle, after 24 hr of intravenous administration of 1-2 ug of compound (entrapped in bovine brain sphingomyelin/ cholesterol multilamellar vehicles); assay type: ADME, organism-based, Muscle tissue; settings: in vivo
In short: (§2)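 BALB/c mice (about 25 g), 3–5 per group, given 50–100 μL tail-vein injection of 111In-labeled conjugate entrapped in SM/CH (2:1 mol/mol) multilamellar vesicles, approx. 100 000 cpm; dose 1–2 μg phospholipid/g body weight. Killed by cervical dislocation at set times; blood, cumulative excretion and rinsed, blotted, weighed tissues γ-counted, blood background subtracted. Result is % injected dose ± SD.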

[3] = Biodistribution in mice excretion, after 24 hr of intravenous administration of 1-2 ug of ofcompound (entrapped in bovine brain sphingomyelin/ cholesterol multilamellar vehicles); assay type: ADME, organism-based; settings: mouse, excretion (excreta, not specified further), read-out: ID; in short: as §2
Mus musculus [4] = test: Biodistribution in mice tail, after 24 hr of intravenous administration of 1-2 ug of compound (entrapped in bovine brain sphingomyelin/ cholesterol multilamellar vehicles); assay type: ADME, organism-based; settings: in vivo
In short: (§3)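 BALB/c mice (about 25 g), groups of 2–5. Compound ¹¹¹In-loaded into SM/CH (2:1, mol/mol) multilamellar vesicles, given as a single tail-vein injection. Lipid dose was 1–2 μg phospholipid/g body weight, in 50–100 μL carrying about 100 000 cpm. Mice were killed by cervical dislocation. Organs were rinsed, blotted, weighed and γ-counted, with blood background subtracted. Values are % injected dose ± SD.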

Mus musculus [5] = test: Biodistribution of compound in mice kidneys after 1 hr of intravenous injection; assay type: ADME, organism-based, Kidney; settings: in vivo; in short: as §1
Mus musculus [6] = test: Biodistribution in mice skin, after 24 hr of intravenous aadministration of 1-2 ug of compound (entrapped in bovine brain sphingomyelin/ cholesterol multilamellar vehicles); assay type: ADME, organism-based, Zone of skin; settings: in vivo; in short: as §2
Mus musculus [7] = test: Biodistribution in mice fat, after 48 hr of intravenous administration of 1-2 ug of compound (entrapped in bovine brain sphingomyelin/ cholesterol multilamellar vehicles); assay type: ADME, organism-based; settings: in vivo; in short: as §2
Mus musculus [8] = test: Biodistribution in mice leg muscle, after 1 hr of intravenous administration of 1-2 ug ofcompound (entrapped in bovine brain sphingomyelin/ cholesterol multilamellar vehicles); assay type: ADME, organism-based, Muscle tissue; settings: in vivo; in short: as §2
Mus musculus [9] = test: Biodistribution of compound in mice liver after 21 hr of intravenous injection; assay type: ADME, organism-based; settings: in vivo; in short: as §1
Mus musculus [10] = test: Biodistribution in mice brain, after 24 hr of intravenous administration of 1-2 ug of compound (entrapped in bovine brain sphingomyelin/ cholesterol multilamellar vehicles); assay type: ADME, organism-based; settings: in vivo; in short: as §2
Mus musculus [11] = test: Biodistribution in mice lung, after 1 hr of intravenous administration of 1-2 ug of compound (entrapped in bovine brain sphingomyelin/ cholesterol multilamellar vehicles); assay type: ADME, organism-based; settings: in vivo; in short: as §2
Mus musculus [12] = test: Biodistribution in mice spleen, after 12 hr of intravenous administration of 1-2 ug of compound (entrapped in bovine brain sphingomyelin/ cholesterol multilamellar vehicles); assay type: ADME, organism-based; settings: in vivo; in short: as §2
[13] = (§4) Biodistribution of compound in mice excretion after 1 hr of intravenous injection; assay type: ADME, organism-based; settings: mouse, excretion (excreta, not specified further), read-out: ID; in short: as §1
Mus musculus [14] = test: as §4; assay type: ADME, organism-based; settings: in vivo, 1 h; in short: as §1
Mus musculus [15] = test: Biodistribution of compound in mice blood after 21 hr of intravenous injection; assay type: ADME, organism-based; settings: in vivo; in short: as §1
Mus musculus [16] = test: Biodistribution in mice stomach, after 1 hr of intravenous administration of 1-2 ug of compound (entrapped in bovine brain sphingomyelin/ cholesterol multilamellar vehicles); assay type: ADME, organism-based; settings: in vivo; in short: as §2
Mus musculus [17] = test: Biodistribution in mice kidneys, after 1 hr of intravenous administration of 1-2 ug of compound (entrapped in bovine brain sphingomyelin/ cholesterol multilamellar vehicles); settings: in vivo
Mus musculus [18] = test: Biodistribution of compound in mice tail after 1 hr of intravenous injection; assay type: ADME, organism-based; settings: in vivo; in short: as §1
Mus musculus [19] = test: Biodistribution of compound in mice liver after 1 hr of intravenous injection; assay type: ADME, organism-based; settings: in vivo; in short: as §1
Mus musculus [20] = test: Biodistribution in mice intestine, after 12 hr of intravenous administration of 1-2 ug of compound (entrapped in bovine brain sphingomyelin/ cholesterol multilamellar vehicles); assay type: ADME, organism-based; settings: in vivo; in short: as §2
Mus musculus [21] = test: Biodistribution in mice blood, after 48 hr of intravenous administration of 1-2 ug of compound (entrapped in bovine brain sphingomyelin/ cholesterol multilamellar vehicles); assay type: ADME, organism-based; settings: in vivo; in short: as §2
Mus musculus [22] = test: Biodistribution of compound in mice spleen after 1 hr of intravenous injection; assay type: ADME, organism-based; settings: in vivo; in short: as §1
Mus musculus [23] = test: Biodistribution in mice leg muscle, after 48 hr of intravenous administration of compound (entrapped in bovine brain sphingomyelin/ cholesterol multilamellar vehicles); assay type: ADME, organism-based, Muscle tissue; settings: in vivo; in short: as §2
Mus musculus [24] = test: Biodistribution in mice heart, after 24 hr of intravenous administration of 1-2 ug of compound (entrapped in bovine brain sphingomyelin/ cholesterol multilamellar vehicles); assay type: ADME, organism-based; settings: in vivo; in short: as §2
Mus musculus [25] = test: Biodistribution of compound in mice tail after 21 hr of intravenous injection; assay type: ADME, organism-based; settings: in vivo; in short: as §1
Mus musculus [26] = test: Biodistribution in mice skin, after 1 hr of intravenous administration of 1-2 ug of compound (entrapped in bovine brain sphingomyelin/ cholesterol multilamellar vehicles); assay type: ADME, organism-based, Zone of skin; settings: in vivo; in short: as §2
Mus musculus [27] = test: Biodistribution of compound in mice carcass after 1 hr of intravenous injection; assay type: ADME, organism-based; settings: in vivo; in short: as §1
Mus musculus [28] = test: Biodistribution in mice liver, after 12 hr of intravenous administration of 1-2 ug of compound (entrapped in bovine brain sphingomyelin/ cholesterol multilamellar vehicles); assay type: ADME, organism-based; settings: in vivo; in short: as §2
Mus musculus [29] = test: Biodistribution in mice brain, after 48 hr of intravenous administrating 1-2 ug of compound (entrapped in bovine brain sphingomyelin/ cholesterol multilamellar vehicles); assay type: ADME, organism-based; settings: in vivo; in short: as §2
Mus musculus [30] = test: Biodistribution in mice leg muscle, after 12 hr of intravenous administration of 1-2 ug of compound (entrapped in bovine brain sphingomyelin/ cholesterol multilamellar vehicles); assay type: ADME, organism-based, Muscle tissue; settings: in vivo; in short: as §2
Mus musculus [31] = test: Biodistribution in mice stomach, after 24 hr of intravenous administration of 1-2 ug of ofcompound (entrapped in bovine brain sphingomyelin/ cholesterol multilamellar vehicles); assay type: ADME, organism-based; settings: in vivo; in short: as §3
Mus musculus [32] = test: Biodistribution of compound in mice leg muscle after 21 hr of intravenous injection; assay type: ADME, organism-based, Muscle tissue; settings: in vivo; in short: as §1
Mus musculus [33] = test: Biodistribution of compound in mice spleen after 0.17 hr of intravenous injection; assay type: ADME, organism-based; settings: in vivo; in short: as §1
Mus musculus [34] = test: Biodistribution in mice skin, after 48 hr of intravenous administration of 1-2 ug ofcompound (entrapped in bovine brain sphingomyelin/ cholesterol multilamellar vehicles); assay type: ADME, organism-based, Zone of skin; settings: in vivo; in short: as §2
[35] = Biodistribution in mice excretion, after 48 hr of intravenous administration of 1-2 ug of compound (entrapped in bovine brain sphingomyelin/ cholesterol multilamellar vehicles) at; assay type: ADME, organism-based; settings: mouse, excretion (excreta, not specified further), read-out: ID; in short: as §2
Mus musculus [36] = test: Biodistribution of compound in mice carcass after 21 hr of intravenous injection; assay type: ADME, organism-based; settings: in vivo; in short: as §1
Mus musculus [37] = test: Biodistribution in mice kidneys, after 12 hr of intravenous administration of 1-2 ug of compound (entrapped in bovine brain sphingomyelin/ cholesterol multilamellar vehicles); assay type: ADME, organism-based, Kidney; settings: in vivo; in short: as §2
[38] = Biodistribution in mice excretion, after 12 hr of intravenous administration of 1-2 ug of compound (entrapped in bovine brain sphingomyelin/ cholesterol multilamellar vehicles); assay type: ADME, organism-based; settings: mouse, excretion (excreta, not specified further), read-out: ID; in short: as §2
Mus musculus [39] = test: Biodistribution in mice spleen, after 48 hr of intravenous administration of 1-2 ug of compound (entrapped in bovine brain sphingomyelin/ cholesterol multilamellar vehicles); assay type: ADME, organism-based; settings: in vivo; in short: as §2

NCCNC(=O)CN(CCN(CCN(CC(=O)O)CC(=O)O)CC(=O)O)CC(=O)O
ID (Mus musculus [1]): 0.8% and 1.3% | ID (Mus musculus [2]): 0.2% | dose excreted at 24 h [3]: 0% | ID (Mus musculus [4]): 0.9% | ID (Mus musculus [5]): 1.9% and 1.7% | ID (Mus musculus [6]): 2% | ID (Mus musculus [7]): 0.1% | ID (Mus musculus [8]): 0.3% | ID (Mus musculus [9]): 0.4% and 2.1% | ID (Mus musculus [10]): 0.2% | ID (Mus musculus [11]): 0.4% | ID (Mus musculus [12]): 4% | dose excreted at 1 h [13]: 50.7% | ID (Mus musculus [14]): 50% | ID (Mus musculus [15]): 1% and 0.7% | ID (Mus musculus [16]): 0.8% | ID (Mus musculus [17]): 0.5% | ID (Mus musculus [18]): 2% | ID (Mus musculus [19]): 0.3% and 1.4% | ID (Mus musculus [20]): 1% | ID (Mus musculus [21]): 0.4% | ID (Mus musculus [22]): 0.1% and 0% | ID (Mus musculus [23]): 0.3% | ID (Mus musculus [24]): 0% | ID (Mus musculus [25]): 2.1% and 2.3% | ID (Mus musculus [26]): 1.6% | ID (Mus musculus [27]): 4.1% and 9.1% | ID (Mus musculus [28]): 73.6% | ID (Mus musculus [29]): 0.2% | ID (Mus musculus [30]): 0.4% | ID (Mus musculus [31]): 0.1% | ID (Mus musculus [32]): 0.2% and 0.3% | ID (Mus musculus [33]): 0.2% and 0.1% | ID (Mus musculus [34]): 2.8% | dose excreted at 48 h [35]: 0% | ID (Mus musculus [36]): 0.8% and 3% | ID (Mus musculus [37]): 0.4% | dose excreted at 12 h [38]: 0% | ID (Mus musculus [39]): 2.9%
